Values after ≈ are worked out from the molar mass of the structure shown. Active and inactive are the calls of the source. No cut-off for these calls is given here.
What was measured:
Peritoneal macrophage = test: Cytotoxicity against Balb/c mouse peritoneal macrophages assessed as reduction in cell viability after 48 hrs by MTT assay; type: cell-based
Summary of the method: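 Murine peritoneal macrophages, 1 × 10^6 cells/well, exposed to compound at 0.1 to 250 µg/ml in RPMI-1640 with 10% FBS for 48h. MTT (5 mg/ml) added for 3 h at 37°C, formazan dissolved in 0.04M HCl in isopropanol for 15 min at room temperature, absorbance read at 570 nm. IC50 (50% loss of viability) taken from a dose–response curve of percentage activity versus log10 concentration.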

[1] = test system: Mycobacterium tuberculosis; test: Antimycobacterial activity against Mycobacterium tuberculosis H37Rv ATCC 27294 at 50 ug/ml after 7 days by microplate alamar blue assay relative to control; type: functional; settings: H37Rv ATCC 27294, 168 h
[2] = test system: Mycolicibacterium smegmatis; test: Antimycobacterial activity against Mycobacterium smegmatis MC2 155 after 48 hrs by serial dilution method; type: functional; settings: str. MC2 155, 48 h
Summary of the method: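 M. smegmatis grown in Middlebrook 7H9 with 10% albumin–dextrose complex and 0.03% Tween80 at 37 °C. Twofold serial dilutions of compound were combined with mid-log culture diluted to OD570 0.01, giving a final range of […] in 7H9 broth. Incubated in ambient air at 37 °C for 48 h. MIC taken as the lowest concentration preventing visible growth.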

[3] = test system: Mycobacterium tuberculosis; test: Antimycobacterial activity against Mycobacterium tuberculosis H37Rv ATCC 27294 after 7 days by microplate alamar blue assay; type: functional; settings: H37Rv ATCC 27294, 168 h
Summary of the method: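 MABA run in 7H12 medium in 96-well plates for 7 days at 37 °C. Alamar Blue and Tween 80 were then added for a further 24 h. Fluorescence was read at 530/590 nm. MIC was the lowest concentration giving a 90% fluorescence (or luminescence) reduction versus controls. Luciferase reporter strains or intracellular ATP were used for compounds with background fluorescence. Isoniazid and rifampin were run as controls.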

HepG2 = test: Cytotoxicity against human HepG2 cells assessed as reduction in cell viability after 72 hrs by MTT assay; type: cell-based; settings: hepg2, 72 h
Summary of the method: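 HepG2 cells grown in Eagle's MEM with 10% FBS at 37 °C and 5% CO2. Cells were scraped, resuspended at ~1 × 10^6 cells/mL, plated and left 24 h, then exposed to compound at 400 to 0.2 µg/mL for 72 h. Viability read by MTT assay. IC50 (50% loss of viability) taken from a dose–response curve versus log10 concentration.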

[4] = test system: Mycobacterium tuberculosis; test: Antimycobacterial activity against Mycobacterium tuberculosis MC2 6030 after 2 to 3 weeks by agar plate method; type: functional
Summary of the method: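 Strain mc²6030 is a pantothenate auxotroph lacking RD1, grown at 37 °C in Sauton's medium plus 20 μg/ml pantothenic acid. Serial 10-fold dilutions of actively growing culture were plated on 7H10/OADC agar with 20 μg/ml pantothenic acid and increasing compound concentrations, from 10 mg/ml DMSO stocks. Plates were held 2–3 weeks at 37 °C. MIC was the concentration inhibiting 99% of growth; isoniazid served as control.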

[5] = test system: Mycolicibacterium smegmatis; test: Inhibition of fattyacid biosynthesis in Mycobacterium smegmatis MC2 155 assessed as reduction in [1-14C]acetate incorporation at 5 times antibacterial MIC preincubated for 90 mins followed by [1-14C]acetate addition measured after 1 hr by liquid scintillation counting based TLC method; type: functional; settings: str. MC2 155
[6] = test system: Mycolicibacterium smegmatis; test: Inhibition of epoxy-mycolic acid biosynthesis in Mycobacterium smegmatis MC2 155 assessed as reduction in [1-14C]acetate incorporation at 5 times antibacterial MIC preincubated for 90 mins followed by [1-14C]acetate addition measured after 1 hr by liquid scintillation counting based TLC method; type: functional; settings: str. MC2 155

SMILES | Activity (Peritoneal macrophage) | inhibition at 50 µg/mL [1] | MIC [2] | MIC90 [3] | Activity (HepG2) | MIC99 [4] | inhibition [5] | inhibition [6]
C=CCOc1cccc(NC(=O)Nc2ccccc2)c1 | 142.5 µg/mL | 73% | 100 µg/mL (≈ 373 µM) | > 50 µg/mL | 150.6 µg/mL | 20 µg/mL (≈ 74.5 µM) | – | –
CCCCOc1cccc(NC(=O)Nc2cccc([N+](=O)[O-])c2)c1 | 74.3 µg/mL | 79% | > 200 µg/mL | > 50 µg/mL | 97.3 µg/mL | 50 µg/mL (≈ 152 µM) | – | –
CC(C)=CCOc1cccc(NC(=O)Nc2ccccc2C(F)(F)F)c1 | 69.4 µg/mL | 45% | 12.5 µg/mL (≈ 34.3 µM) | > 50 µg/mL | 71.4 µg/mL | – | – | –
C=CCOc1ccc(NC(=O)Nc2ccccc2)cc1 | 152.6 µg/mL | 84% | > 200 µg/mL | > 50 µg/mL | 182.4 µg/mL | > 100 µg/mL | – | –
C=CCOc1ccc(NC(=O)Nc2ccccc2C)cc1 | 122.1 µg/mL | – | 50 µg/mL (≈ 177 µM) | 24.5 µg/mL (≈ 86.8 µM) | 99.2 µg/mL | 100 µg/mL (≈ 354 µM) | – | –
CC(C)=CCOc1cccc(NC(=O)Nc2cccc(F)c2)c1 | 83.7 µg/mL | 89% | 25 µg/mL (≈ 79.5 µM) | > 50 µg/mL | 94 µg/mL | – | inactive | Active
CC(C)=CCOc1cccc(NC(=O)Nc2cccc(C(F)(F)F)c2)c1 | 116.7 µg/mL | – | 3.12 µg/mL (≈ 8.56 µM) | 40.2 µg/mL (≈ 110 µM) | 135.6 µg/mL | – | inactive | Active
CC(C)=CCOc1cccc(NC(=O)Nc2ccc(Cl)cc2)c1 | 115.3 µg/mL | 75% | 50 to 100 µg/mL (≈ 151 to 302 µM) | > 50 µg/mL | 122.3 µg/mL | – | – | –
C=CCOc1cccc(NC(=O)Nc2ccccc2C)c1 | 90.3 µg/mL | 68% | > 200 µg/mL | > 50 µg/mL | 102.4 µg/mL | > 100 µg/mL | – | –
NNC(=O)c1ccncc1 [ISONIAZID] | > 200 µg/mL | – | 6.25 µg/mL (≈ 45.6 µM) | 0.11 µg/mL (≈ 0.802 µM) | > 200 µg/mL | 0.05 µg/mL (≈ 0.365 µM) | – | –
CC(C)=CCOc1cccc(NC(=O)Nc2ccccc2[N+](=O)[O-])c1 | 58.1 µg/mL | 43% | > 200 µg/mL | > 50 µg/mL | 61.4 µg/mL | – | – | –
CC(C)=CCOc1cccc(NC(=O)Nc2ccccc2Br)c1 | 119.4 µg/mL | – | 25 µg/mL (≈ 66.6 µM) | 38.7 µg/mL (≈ 103 µM) | 131.9 µg/mL | – | – | –
CC(C)=CCOc1cccc(NC(=O)Nc2ccccc2F)c1 | 68.2 µg/mL | 45% | 50 µg/mL (≈ 159 µM) | > 50 µg/mL | 82.4 µg/mL | – | – | –
C=CCOc1ccc(NC(=O)Nc2cccc(C#N)c2)cc1 | 96.7 µg/mL | 66% | > 200 µg/mL | > 50 µg/mL | 103.5 µg/mL | > 100 µg/mL | – | –
CC(C)=CCOc1cccc(NC(=O)Nc2ccc(F)cc2)c1 | 87.1 µg/mL | 68% | 100 µg/mL (≈ 318 µM) | > 50 µg/mL | 102.8 µg/mL | – | – | –
CCCCOc1ccc(NC(=O)Nc2cccc(C#N)c2)cc1 | 180.9 µg/mL | 22% | > 200 µg/mL | > 50 µg/mL | 206.7 µg/mL | > 100 µg/mL | – | –
CC(C)=CCOc1cccc(NC(=O)Nc2ccc([N+](=O)[O-])cc2)c1 | 75.2 µg/mL | 94% | 100 µg/mL (≈ 293 µM) | > 50 µg/mL | 91.6 µg/mL | – | – | –
CC(C)=CCOc1ccc(NC(=O)Nc2ccccc2C)cc1 | 81.3 µg/mL | 61 to 75% | 50 to 200 µg/mL (≈ 161 to 644 µM) | > 50 µg/mL | – | 50 to 100 µg/mL (≈ 161 to 322 µM) | – | –

SMILES | Activity (Peritoneal macrophage) | inhibition at 50 µg/mL [1] | MIC [2] | MIC90 [3] | Activity (HepG2) | MIC99 [4] | inhibition [5] | inhibition [6]
CC(C)=CCOc1cccc(NC(=O)Nc2ccc(Br)cc2)c1 | 140.2 µg/mL | 86% | 50 to 100 µg/mL (≈ 133 to 266 µM) | > 50 µg/mL | 135.6 µg/mL | – | – | –
CCCCOc1ccc(NC(=O)Nc2ccccc2)cc1 | 108.9 µg/mL | 41% | > 200 µg/mL | > 50 µg/mL | 132.5 µg/mL | > 100 µg/mL | – | –
C=CCOc1ccc(NC(=O)Nc2cccc([N+](=O)[O-])c2)cc1 | 87.5 µg/mL | – | 100 µg/mL (≈ 319 µM) | 45.5 µg/mL (≈ 145 µM) | 111.4 µg/mL | 10 to 100 µg/mL (≈ 31.9 to 319 µM) | – | –
CC(C)=CCOc1ccc(NC(=O)Nc2cccc([N+](=O)[O-])c2)cc1 | 131.2 µg/mL | 69% | > 200 µg/mL | > 50 µg/mL | 142.6 µg/mL | > 100 µg/mL | – | –
CC(C)=CCOc1cccc(NC(=O)Nc2cccc(Cl)c2)c1 | 96.7 µg/mL | – | 25 µg/mL (≈ 75.6 µM) | 48.6 µg/mL (≈ 147 µM) | 114.3 µg/mL | – | – | –
CC(C)=CCOc1cccc(NC(=O)Nc2ccc(C(F)(F)F)cc2)c1 | 115.3 µg/mL | 69% | 6.25 µg/mL (≈ 17.2 µM) | > 50 µg/mL | 142.2 µg/mL | – | – | –
CC(C)=CCOc1cccc(NC(=O)Nc2ccccc2)c1 | 141.8 µg/mL | 79% | > 200 µg/mL | > 50 µg/mL | 168.2 µg/mL | 30 µg/mL (≈ 101 µM) | – | –
C=CCOc1cccc(NC(=O)Nc2cccc([N+](=O)[O-])c2)c1 | 78.4 µg/mL | 76% | 50 µg/mL (≈ 160 µM) | > 50 µg/mL | 105.6 µg/mL | 5 µg/mL (≈ 16 µM) | – | –
CCCCOc1ccc(NC(=O)Nc2cccc([N+](=O)[O-])c2)cc1 | 75.2 µg/mL | – | – | – | – | – | – | –
CC(C)=CCOc1cccc(NC(=O)Nc2ccc(C)cc2)c1 | 127.6 µg/mL | – | 12.5 µg/mL (≈ 40.3 µM) | 10.5 µg/mL (≈ 33.8 µM) | 140.6 µg/mL | – | – | –
CC(C)=CCOc1cccc(NC(=O)Nc2cccc(Br)c2)c1 | 131.8 µg/mL | – | 12.5 µg/mL (≈ 33.3 µM) | 26.5 µg/mL (≈ 70.6 µM) | 148.1 µg/mL | – | – | –
CC(C)=CCOc1ccc(NC(=O)Nc2cccc(C#N)c2)cc1 | 169.1 µg/mL | 82% | 50 µg/mL (≈ 156 µM) | > 500 µg/mL | 186.4 µg/mL | 5 µg/mL (≈ 15.6 µM) | – | –
CCCCOc1cccc(NC(=O)Nc2ccccc2C)c1 | 152.9 µg/mL | 70% | > 200 µg/mL | > 50 µg/mL | 175.1 µg/mL | > 100 µg/mL | – | –
CC(C)=CCOc1cccc(NC(=O)Nc2cccc(C)c2)c1 | 160.3 µg/mL | – | 50 µg/mL (≈ 161 µM) | 32.2 µg/mL (≈ 104 µM) | 175.3 µg/mL | – | – | –
CC(C)=CCOc1cccc(NC(=O)Nc2ccccc2Cl)c1 | 105.6 µg/mL | 64% | 50 µg/mL (≈ 151 µM) | > 50 µg/mL | 128.2 µg/mL | – | – | –
CCCCOc1cccc(NC(=O)Nc2ccccc2)c1 | 121.7 µg/mL | 57% | > 200 µg/mL | > 50 µg/mL | 124.1 µg/mL | 50 to 100 µg/mL (≈ 176 to 352 µM) | – | –
CC(C)CCOc1ccc(NC(=S)Nc2ccc(OCCC(C)C)cc2)cc1 [TIOCARLIDE] | 12.5 µg/mL | – | 25 µg/mL (≈ 62.4 µM) | 2.3 µg/mL (≈ 5.74 µM) | 31.3 µg/mL | – | – | –
